ChEMBL document CHEMBL3232832, “Derivatives of dibenzothiophene for positron emission tomography imaging of α7-nicotinic acetylcholine receptors” (J Med Chem, 2013)

What was measured:
Format in all cases: ADME, organism-based
Conditions in all cases: in vivo, 1.5 h
[1] = Drug uptake in CD-1 mouse superior and inferior colliculus at 0.07 mCi, iv after 90 mins co-administered with SSR180711
How it was run: (§1)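 Male CD-1 mice. [18F]tracer (0.07 mCi, SA 7900 mCi/µmol, 0.2 mL) co-injected i.v. with blocker at 0 (vehicle), 0.02, 0.2, 1 or 3 mg/kg. Blocker dissolved in saline:alcohol 9:1, pH 5.5. Brain regions harvested at 90 min and gamma-counted. %ID/g, mean ± SD, n=3 per dose; ANOVA versus controls.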

[2] = tested on: Striatum; assay: Drug uptake in CD-1 mouse striatum at 0.07 mCi, iv after 90 mins co-administered with SSR180711; how it was run: as §1
[3] = tested on: Brain; assay: Drug uptake in CD-1 mouse other brain regions at 0.07 mCi, iv after 90 mins co-administered with SSR180711; how it was run: as §1
[4] = tested on: Cortex; assay: Drug uptake in CD-1 mouse cortex at 0.07 mCi, iv after 90 mins co-administered with SSR180711
How it was run: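 Male CD-1 mice (25–30 g), three per dose. Blocker in saline:ethanol 9:1 pH 5.5, given i.v. with [18F] radiotracer (70 µCi, SA 7900 mCi/µmol). Blocker doses 0, 0.02, 0.2, 1 and 3 mg/kg. Regions dissected 90 min later and gamma counted. Expressed as %ID/g, mean ± SD.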

Measured: Drug uptake

O=S1(=O)c2cc(N3CCN4CCC3CC4)ccc2-c2cccc([18F])c21
Not Active: [1] | [2] | [3] | [4]
